The source made the active and inactive calls.
What was measured:
[1] = target: T1, Delta-type opioid receptor (Mus musculus, UniProt P32300); experiment: Displacement of [125I]-BNtxA from mouse cloned delta opioid receptor expressed in CHO cells after 90 mins; assay type: cell-based
In short: (§1)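 CHO membranes stably expressing cloned mouse MOR-1, DOR-1 or KOR-1 (30-40 μg/mL protein), competition against 0.1 nM 125I-BNtxA. Incubation 90 min at 25°C in 50 mM potassium phosphate pH 7.4, with 5 mM MgSO4 for MOR-1 only. Nonspecific binding with 8 μM levallorphan. Ki from IC50. Mean ± SEM, at least three replicates.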

[2] = target: T2, Kappa-type opioid receptor (Mus musculus, UniProt P33534); experiment: Displacement of [125I]-BNtxA from mouse cloned kappa opioid receptor expressed in CHO cells after 90 mins; assay type: cell-based; in short: as §1
T2 sequence (P33534 whole entry): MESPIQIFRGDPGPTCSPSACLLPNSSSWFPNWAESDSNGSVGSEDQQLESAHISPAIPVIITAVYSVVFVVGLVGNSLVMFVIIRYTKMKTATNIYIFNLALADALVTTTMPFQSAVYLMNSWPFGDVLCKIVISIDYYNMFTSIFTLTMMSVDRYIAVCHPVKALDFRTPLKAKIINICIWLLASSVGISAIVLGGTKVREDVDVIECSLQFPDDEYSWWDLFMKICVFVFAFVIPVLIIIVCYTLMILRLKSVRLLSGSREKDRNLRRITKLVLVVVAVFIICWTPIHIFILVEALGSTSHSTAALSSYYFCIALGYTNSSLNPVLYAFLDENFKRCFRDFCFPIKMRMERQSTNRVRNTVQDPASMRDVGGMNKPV

[3] = target: T3, Mu-type opioid receptor (Mus musculus, UniProt P42866); experiment: Displacement of [125I]-BNtxA from mouse cloned mu opioid receptor expressed in CHO cells after 90 mins; assay type: cell-based; in short: as §1
T3 sequence (P42866 whole entry): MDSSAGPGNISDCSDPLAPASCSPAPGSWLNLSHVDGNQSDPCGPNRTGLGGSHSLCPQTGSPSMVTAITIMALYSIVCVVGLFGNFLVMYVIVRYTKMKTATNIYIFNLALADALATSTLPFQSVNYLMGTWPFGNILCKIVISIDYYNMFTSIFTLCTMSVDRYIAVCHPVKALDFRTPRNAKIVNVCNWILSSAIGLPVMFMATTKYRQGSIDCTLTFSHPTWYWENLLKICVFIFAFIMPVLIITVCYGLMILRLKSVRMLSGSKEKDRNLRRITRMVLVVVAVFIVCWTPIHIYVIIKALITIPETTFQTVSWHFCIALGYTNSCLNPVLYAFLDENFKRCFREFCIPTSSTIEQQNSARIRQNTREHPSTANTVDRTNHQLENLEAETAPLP

[4] = tested on: Mus musculus; experiment: Analgesic activity in sc dosed CD1 mouse assessed as increase in pain threshold by tail flick method; assay type: functional
In short: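 Male CD-1 mice (25-35 g), radiant heat tail-flick. Baseline 2.0-3.0 s, mean of two trials. Cumulative s.c. dosing, tested 30 min after dose, groups n=10, two independent assays. Analgesia defined quantally as doubling or more of baseline latency.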

[5] = target: T1, Delta-type opioid receptor; experiment: Agonist activity at mouse cloned delta opioid receptor expressed in CHO cells after 60 mins by [35S]GTPgammaS binding assay; assay type: functional, cell-based
In short: (§2)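 Membranes from transfected cells incubated with agonist 60 min at 30°C in 50 mM Tris-HCl pH 7.4, 3 mM MgCl2, 0.2 mM EGTA, 10 mM NaCl, with 0.05 nM [35S]GTPγS and GDP. Filtration on glass-fibre filters, scintillation counting. Basal binding with GDP and no drug. Mean ± SEM, three assays in triplicate.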

[6] = target: Kappa-type opioid receptor (Mus musculus) (UniProt P33534); experiment: Agonist activity at mouse cloned kappa opioid receptor expressed in CHO cells at 100 nM after 60 mins by [35S]GTPgammaS binding assay relative to U50488H; assay type: functional, cell-based
Kappa-type opioid receptor (Mus musculus), sequence (P33534 whole entry): as the sequence (P33534 whole entry) above
In short: as §2, with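 “drug. […]” for “drug.”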

[7] = tested on: Mus musculus; experiment: Analgesic activity in sc dosed CD1 mouse assessed as increase in pain threshold by tail flick method in presence of kappa opioid receptor antagonist norBNI; assay type: functional, organism-based
In short: (§3)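 Tail-flick test in CD1 mice (n=6 per group) given agonist 5 mg/kg s.c. alone or with antagonist s.c.: norBNI 10 mg/kg or β-FNA 40 mg/kg 24 h before, NTI 20 mg/kg 15 min before. Latency read 30 min after agonist. Two independent replications; ANOVA with Bonferroni test (p < 0.05).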

[8] = tested on: Mus musculus; experiment: Analgesic activity in sc dosed CD1 mouse assessed as increase in pain threshold by tail flick method in presence of mu opioid receptor antagonist beta-FNA; assay type: functional, organism-based; in short: as §3
[9] = target: T2, Kappa-type opioid receptor; experiment: Agonist activity at mouse cloned kappa opioid receptor expressed in CHO cells after 60 mins by [35S]GTPgammaS binding assay; assay type: functional, cell-based
In short: as §2, with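 “drug. […]” for “drug.”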

[10] = species on record: Mus musculus; experiment: Selectivity ratio of EC50 for mouse cloned delta opioid receptor to EC50 for mouse cloned mu opioid receptor by [35S]GTPgammaS binding assay; assay type: functional
[11] = species on record: Mus musculus; experiment: Selectivity ratio of Ki for mouse cloned delta opioid receptor to Ki for mouse cloned mu opioid receptor
[12] = tested on: Mus musculus; experiment: Analgesic activity in sc dosed CD1 mouse assessed as increase in pain threshold by tail flick method in presence of delta opioid receptor antagonist […]; assay type: functional, organism-based; in short: as §3
[13] = target: T3, Mu-type opioid receptor; experiment: Agonist activity at mouse cloned mu opioid receptor expressed in CHO cells after 60 mins by [35S]GTPgammaS binding assay; assay type: functional, cell-based; in short: as §2
[14] = target: Delta-type opioid receptor (Mus musculus) (UniProt P32300); experiment: Agonist activity at mouse cloned delta opioid receptor expressed in CHO cells after 60 mins by [35S]GTPgammaS binding assay relative to DPDPE; assay type: functional, cell-based
Delta-type opioid receptor (Mus musculus), sequence (P32300 whole entry): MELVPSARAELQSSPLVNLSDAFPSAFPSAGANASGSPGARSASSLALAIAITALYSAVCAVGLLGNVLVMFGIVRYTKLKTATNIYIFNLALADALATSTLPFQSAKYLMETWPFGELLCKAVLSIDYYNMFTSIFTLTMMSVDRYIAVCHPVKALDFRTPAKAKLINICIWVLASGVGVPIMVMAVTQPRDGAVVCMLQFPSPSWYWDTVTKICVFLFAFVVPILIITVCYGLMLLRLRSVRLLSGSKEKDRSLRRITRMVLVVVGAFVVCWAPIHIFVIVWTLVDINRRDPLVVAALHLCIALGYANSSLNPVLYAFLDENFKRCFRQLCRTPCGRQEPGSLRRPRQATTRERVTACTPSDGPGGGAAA
In short: as §2, with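 “drug. […]” for “drug.”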

[15] = species on record: Mus musculus; experiment: Selectivity ratio of EC50 for mouse cloned kappa opioid receptor to EC50 for mouse cloned mu opioid receptor by [35S]GTPgammaS binding assay; assay type: functional
[16] = tested on: Mus musculus; experiment: Toxicity in CD1 mouse assessed as respiratory depression at 24 mg/kg, sc measured after 15 to 35 mins; assay type: organism-based; set-up: dose 24 mg/kg, route subcutaneous; conditions: in vivo
In short: (§4)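 Awake, freely moving adult male CD1 mice, pulse oximeter breath rate after 30 min habituation. 5-s average breath rate every 5 min. Baseline over 25 min before s.c. injection, then recorded from 15 min post-injection for 35 min. Groups n=3, saline control. Values given as percent of baseline.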

[17] = target: Mu-type opioid receptor (Mus musculus) (UniProt P42866); experiment: Agonist activity at mouse cloned mu opioid receptor expressed in CHO cells after 60 mins by [35S]GTPgammaS binding assay relative to DAMGO; assay type: functional, cell-based
Mu-type opioid receptor (Mus musculus), sequence (P42866 whole entry): as the sequence (P42866 whole entry) above
In short: as §2, with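 “drug. […]” for “drug.”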

[18] = tested on: Mus musculus; experiment: Toxicity in CD1 mouse assessed as respiratory depression at 20 mg/kg, sc measured after 15 to 35 mins; assay type: organism-based; set-up: dose 20 mg/kg, route subcutaneous; conditions: in vivo; in short: as §4
[19] = species on record: Mus musculus; experiment: Selectivity ratio of Ki for mouse cloned kappa opioid receptor to Ki for mouse cloned mu opioid receptor

T1 sequence (P32300 whole entry): as the sequence (P32300 whole entry) above

CN1CC[C@]23c4c5ccc(O)c4O[C@H]2[C@H](NC(=O)/C=C/c2ccc(Cl)cc2)C=C[C@H]3[C@H]1C5 was tested, and the Ki [1] was 9.38 nM, the Ki [2] was 1.97 nM and the Ki [3] was 0.15 nM. The ED50 [4] was > 10 mg/kg.

In the case of CN1CC[C@]23c4c5ccc(O)c4O[C@H]2[C@H](NC(=O)/C=C/c2ccccc2)C=C[C@H]3[C@H]1C5, the EC50 [5] is reported as 9.1 nM, the Efficacy [6] is reported as 106% and the Activity [7] is reported as “Active”. The Activity [8] was “inactive”, the Ki [1] was 10.3 nM and the EC50 [9] was 36.5 nM. The Ratio EC50 [10] was 4, the Ratio Ki [11] was 103 and the Activity [12] was “inactive”. For the same molecule, the EC50 [13] was 1.38 nM, the Ki [2] was 2.9 nM and the Efficacy [14] was 102%. The Ratio EC50 [15] was 25, the Activity [16] was “Non-toxic” and the Efficacy [17] was 95.3%. The Ki [3] was 0.1 nM and the ED50 [4] was 3.13 mg/kg.

In the case of COc1ccc2c3c1O[C@H]1[C@H](NC(=O)/C=C/c4ccc(Cl)cc4)C=C[C@H]4[C@@H](C2)N(C)CC[C@@]341, the Ki [1] is reported as > 100 nM, the Ki [2] is reported as > 100 nM and the Ki [3] is reported as 3.81 nM. The ED50 [4] was > 10 mg/kg.

For CN1CC[C@]23c4c5ccc(O)c4O[C@H]2[C@H](NC(=O)/C=C/c2cccc([N+](=O)[O-])c2)C=C[C@H]3[C@H]1C5, the Ki [1] was 5.15 nM, the Ki [2] was 0.81 nM and the Ki [3] was 0.12 nM. The ED50 [4] was > 10 mg/kg.

For COc1ccc2c3c1O[C@H]1[C@H](NC(=O)/C=C/c4ccccc4)C=C[C@H]4[C@@H](C2)N(C)CC[C@@]341, the Ki [1] was > 100 nM, the Ki [2] was > 100 nM and the Ki [3] was 4.73 nM. For the same molecule, the ED50 [4] was > 10 mg/kg.

With COc1ccc(/C=C/C(=O)N[C@@H]2C=C[C@H]3[C@H]4Cc5ccc(OC)c6c5[C@@]3(CCN4C)[C@H]2O6)cc1 the Ki [1] was > 100 nM, the Ki [2] was > 100 nM and the Ki [3] was 25.2 nM. The ED50 [4] was > 10 mg/kg.

With CN1CC[C@]23c4c5ccc(O)c4O[C@H]2[C@@H](O)C=C[C@H]3[C@H]1C5 [MORPHINE] the Activity [18] was “Toxic” and the ED50 [4] was 4.96 mg/kg.

Work on COc1ccc(/C=C/C(=O)N[C@@H]2C=C[C@H]3[C@H]4Cc5ccc(O)c6c5[C@@]3(CCN4C)[C@H]2O6)cc1 yielded a Ki [1] of 15.3 nM, a Ki [2] of 5.43 nM and a Ki [3] of 0.74 nM. The ED50 [4] was > 10 mg/kg.

With COc1ccc2c3c1O[C@H]1[C@H](NC(=O)/C=C/c4cccc([N+](=O)[O-])c4)C=C[C@H]4[C@@H](C2)N(C)CC[C@@]341 the Ki [1] was > 100 nM, the Ki [2] was > 100 nM and the Ki [3] was 3.74 nM. For the same molecule, the ED50 [4] was > 10 mg/kg.

CN1CC[C@]23c4c5ccc(O)c4O[C@H]2[C@H](NC(=O)/C=C/c2ccc(C(F)(F)F)cc2)C=C[C@H]3[C@H]1C5 gave a Ki [1] of 14.5 nM, a Ratio Ki [19] of 55.4 and a Ki [2] of 10.5 nM. For the same molecule, the Ki [3] was 0.19 nM and the ED50 [4] was > 10 mg/kg.

COc1ccc2c3c1O[C@H]1[C@H](NC(=O)/C=C/c4ccc(C(F)(F)F)cc4)C=C[C@H]4[C@@H](C2)N(C)CC[C@@]341 was tested, and the Ki [1] was > 100 nM, the Ki [2] was > 100 nM and the Ki [3] was 5.44 nM. For the same molecule, the ED50 [4] was > 10 mg/kg.

Reference: ChEMBL document CHEMBL2434954, “Novel 6β-acylaminomorphinans with analgesic activity” (Eur J Med Chem, 2013)
